The target in experiment [1] is Monoamine transporters; serotonin & dopamine (Rattus norvegicus) (UniProt P31652+P23977). As to the kind of experiment: Selectivity for serotonin and dopamine transporters. Type of experiment: protein assay.
Experiment [2] has as its target Sodium-dependent dopamine transporter (Rattus norvegicus, UniProt P23977). Nature of the experiment: Binding affinity at dopamine transporter from rat striatal membrane tissue by [3H]CFT displacement. Type of experiment: tissue-based, Striatum. The method, boiled down: (§1)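 Rat striatal P2 membranes: tissue homogenised in 0.32 M sucrose, pellet polytronned in ice-cold 35 mM sodium phosphate, pH 7.4. Incubation 2 h on ice, final sodium phosphate 30 mM, final DMSO 0.5%. Five inhibitor concentrations set after range-finding. Mean ± SEM of 3–5 (DAT, [3H]CFT) or 2–3 (SERT, [3H]citalopram) independent experiments, each in triplicate.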

In experiment [3] the target is Sodium-dependent serotonin transporter (Rattus norvegicus, UniProt P31652). Nature of the experiment: Binding affinity at serotonin transporter from rat brain striatal membrane by [3H]citalopram displacement. It is filed as tissue-based. In a few lines: as §1
Sequence of Sodium-dependent serotonin transporter (P31652 whole entry): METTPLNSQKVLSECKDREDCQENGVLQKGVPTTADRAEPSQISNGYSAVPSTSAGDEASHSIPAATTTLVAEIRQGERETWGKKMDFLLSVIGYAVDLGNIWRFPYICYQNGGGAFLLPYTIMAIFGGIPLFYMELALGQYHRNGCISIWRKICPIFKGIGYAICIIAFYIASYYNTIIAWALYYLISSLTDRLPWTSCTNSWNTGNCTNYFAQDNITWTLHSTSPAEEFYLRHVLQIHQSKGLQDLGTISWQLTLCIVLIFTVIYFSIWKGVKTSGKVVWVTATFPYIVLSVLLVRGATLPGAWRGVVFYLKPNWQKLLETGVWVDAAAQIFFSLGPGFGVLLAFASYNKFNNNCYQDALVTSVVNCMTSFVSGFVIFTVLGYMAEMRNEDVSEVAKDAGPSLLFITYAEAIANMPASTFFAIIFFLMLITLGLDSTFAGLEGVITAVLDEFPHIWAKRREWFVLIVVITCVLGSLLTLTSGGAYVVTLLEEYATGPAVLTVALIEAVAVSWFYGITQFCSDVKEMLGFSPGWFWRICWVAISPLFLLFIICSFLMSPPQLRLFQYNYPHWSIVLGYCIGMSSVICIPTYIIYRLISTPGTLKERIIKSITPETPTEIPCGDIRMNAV

Sequence of Sodium-dependent dopamine transporter (P23977 whole entry): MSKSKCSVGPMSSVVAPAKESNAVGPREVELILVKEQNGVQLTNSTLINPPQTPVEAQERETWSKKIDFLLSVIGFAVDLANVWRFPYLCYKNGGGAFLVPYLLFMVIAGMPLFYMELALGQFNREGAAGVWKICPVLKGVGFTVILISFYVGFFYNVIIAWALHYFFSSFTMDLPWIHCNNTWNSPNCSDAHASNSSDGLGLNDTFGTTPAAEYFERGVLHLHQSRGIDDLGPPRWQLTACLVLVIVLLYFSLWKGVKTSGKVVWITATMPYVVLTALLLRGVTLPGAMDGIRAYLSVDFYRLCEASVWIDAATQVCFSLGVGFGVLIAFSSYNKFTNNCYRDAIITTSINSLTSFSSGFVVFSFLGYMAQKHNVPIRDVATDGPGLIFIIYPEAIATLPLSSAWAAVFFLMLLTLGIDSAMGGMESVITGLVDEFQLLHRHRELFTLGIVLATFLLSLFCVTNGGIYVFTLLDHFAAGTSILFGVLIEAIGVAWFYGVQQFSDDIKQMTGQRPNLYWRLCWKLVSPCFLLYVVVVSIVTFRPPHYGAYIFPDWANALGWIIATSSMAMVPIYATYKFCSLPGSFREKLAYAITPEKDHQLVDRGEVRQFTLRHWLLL
Sequence of Monoamine transporters; serotonin & dopamine (Rattus norvegicus) (P23977 whole entry, looked up): as the sequence (P23977 whole entry) above
Sequence of Monoamine transporters; serotonin & dopamine (Rattus norvegicus) (P31652 whole entry, looked up): as the sequence (P31652 whole entry) above

`Clc1ccc(C(OCCC2CCN(CCCc3ccccc3)CC2)c2ccc(Cl)cc2)cc1` yielded a Selectivity in experiment [1] of 3.5. For the same molecule, the IC50 came out at 65 nM in experiment [2] and 224 nM in experiment [3].

For `Clc1ccc(C(OCCC2CCN(CCc3ccccc3)CC2)c2ccc(Cl)cc2)cc1`, the Selectivity in experiment [1] came to 3.6. Besides, the IC50 was 115 nM in experiment [2] and 414 nM in experiment [3].

`c1ccc(CN2CCC(CCOC(c3ccccc3)c3ccccc3)CC2)cc1` gave a Selectivity in experiment [1] of 49. The IC50 amounted to 15.2 nM in experiment [2] and 743 nM in experiment [3].

In experiment [1], `COc1ccc(C(OCCC2CCN(CCCc3ccccc3)CC2)c2ccc(OC)cc2)cc1` showed a Selectivity of 1.3. For the same molecule, the IC50 in experiment [2] is 255 nM; in experiment [3], 340 nM.

In experiment [1], `Fc1ccc(C(OCC2CCN(CCCc3ccccc3)CC2)c2ccc(F)cc2)cc1` gave a Selectivity of 8.6. Moreover, the IC50 was 13 nM in experiment [2] and 112 nM in experiment [3].

In experiment [3], `c1ccc(CCN2CCC(CCOC(c3ccccc3)c3ccccc3)CC2)cc1` yielded an IC50 of 102 nM.

As for `Brc1ccc(C(OCCC2CCN(CCc3ccccc3)CC2)c2ccc(Br)cc2)cc1`, the Selectivity in experiment [1] was 1.6. Moreover, the IC50 in experiment [2] turned out to be 382 nM; in experiment [3], 638 nM.

`Fc1ccc(C(OCC2CCN(CCc3ccccc3)CC2)c2ccc(F)cc2)cc1` came in with a Selectivity in experiment [1] of 17.5. For the same molecule, the IC50 in experiment [2] is 13.5 nM; in experiment [3], 237 nM.

`c1ccc(CCCN2CCC(CCOC(c3ccccc3)c3ccccc3)CC2)cc1` displayed a Selectivity in experiment [1] of 20. Further, the figures for the IC50 in experiment [2] and in experiment [3] were 12 nM and 232 nM, respectively.

Turning to `Fc1ccc(C(OCCC2CCN(CCc3ccccc3)CC2)c2ccc(F)cc2)cc1`, the concentration for half-maximal inhibition (IC50) in experiment [3] came to 31.9 nM.

In experiment [1], `c1ccc(CN2CCC(COC(c3ccccc3)c3ccccc3)CC2)cc1` came in with a Selectivity of 0.7. Moreover, the IC50 stood at 702 nM in experiment [2] and 544 nM in experiment [3].

In experiment [1], `Cc1ccc(C(OCCC2CCN(CCc3ccccc3)CC2)c2ccc(C)cc2)cc1` registered a Selectivity of 2.8. In addition, the IC50 in experiment [2] came out at 311 nM; in experiment [3], 888 nM.

Turning to `Brc1ccc(C(OCCC2CCN(CCCc3ccccc3)CC2)c2ccc(Br)cc2)cc1`, in experiment [1], the Selectivity is 5.2. In addition, the IC50 in experiment [2] is 159 nM; in experiment [3], 835 nM.

`Fc1ccc(C(OCCC2CCN(Cc3ccccc3)CC2)c2ccc(F)cc2)cc1`: the Selectivity in experiment [1] amounted to 20. The results for the IC50 in experiment [2] and in experiment [3] were 9.7 nM and 198 nM, respectively.

Molecule `Fc1ccc(C(OCCC2CCN(CCCc3ccccc3)CC2)c2ccc(F)cc2)cc1` displayed a Selectivity in experiment [1] of 3.3. Further, the IC50 is 16.7 nM in experiment [2] and 55 nM in experiment [3].

`Fc1ccc(C(OCC2CCN(Cc3ccccc3)CC2)c2ccc(F)cc2)cc1` showed a Selectivity in experiment [1] of 6. Further, the IC50 was found to be 126 nM in experiment [2] and 761 nM in experiment [3].

In turn, `c1ccc(CCN2CCC(COC(c3ccccc3)c3ccccc3)CC2)cc1` returned a Selectivity in experiment [1] of 4.2. Besides, the IC50 was determined as 108 nM in experiment [2] and 456 nM in experiment [3].

Consider `c1ccc(CCCN2CCC(COC(c3ccccc3)c3ccccc3)CC2)cc1`, for which the Selectivity in experiment [1] was determined as 4. The IC50 worked out at 14.5 nM in experiment [2] and 58 nM in experiment [3].

Source of the values: ChEMBL document CHEMBL1129478, “Structure-activity relationship studies of novel 4-[2-[bis(4-fluorophenyl)methoxy]ethyl]-1-(3-phenylpropyl)piperidine analogs: synthesis and biological evaluation at the dopamine and serotonin transporter sites” (J Med Chem, 1996).
